# Reference: ChEMBL document CHEMBL1143102, “Synthesis, radiofluorination, and in vitro evaluation of pyrazolo[1,5-a]pyridine-based dopamine D4 receptor ligands: discovery of an inverse agonist radioligand for PET” (J Med Chem, 2008)
# Molecular target: T1, D(2) dopamine receptor (Homo sapiens, UniProt P14416)
# Test: Displacement of [3H]spiperone from cloned human dopamine D2L receptor expressed in CHO cells
# Type: cell-based
# T1 sequence (P14416 whole entry): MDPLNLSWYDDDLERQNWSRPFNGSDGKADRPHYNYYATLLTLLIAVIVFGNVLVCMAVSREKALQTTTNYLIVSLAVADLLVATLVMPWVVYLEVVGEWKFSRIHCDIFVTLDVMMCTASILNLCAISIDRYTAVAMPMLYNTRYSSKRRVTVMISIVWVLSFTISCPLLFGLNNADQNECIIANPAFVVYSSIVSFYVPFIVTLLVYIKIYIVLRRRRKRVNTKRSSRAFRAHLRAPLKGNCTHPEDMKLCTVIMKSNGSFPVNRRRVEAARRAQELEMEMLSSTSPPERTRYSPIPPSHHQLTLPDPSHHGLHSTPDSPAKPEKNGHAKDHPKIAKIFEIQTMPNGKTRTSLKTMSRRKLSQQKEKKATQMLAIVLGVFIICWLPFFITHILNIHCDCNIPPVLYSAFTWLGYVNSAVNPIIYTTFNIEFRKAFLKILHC
row,Compound,Ki [µM]
1,Fc1cccc(N2CCN(Cc3cc4ccccn4n3)CC2)n1,3.4
2,Oc1ccc(N2CCN(Cc3cnn4ccccc34)CC2)cc1,6.1
3,FCCOc1ccc(N2CCN(Cc3cnn4ccccc34)CC2)cc1,66
4,Oc1ccccc1N1CCN(Cc2cnn3ccccc23)CC1,4.5
5,FCCOc1ccc(N2CCN(Cc3cc4ccccn4n3)CC2)cc1,30

# The next compounds have a lower Ki than those just listed; values first:
row,Ki [µM],Compound
1,0.33,Fc1cccc(N2CCN(Cc3cnn4ccccc34)CC2)n1
2,0.15,FCCOc1ccccc1N1CCN(Cc2cnn3ccccc23)CC1
3,0.046,FCCOc1ccccc1N1CCN(Cc2cc3ccccn3n2)CC1
4,0.21,Brc1cccc(N2CCN(Cc3cnn4ccccc34)CC2)n1

# Molecular target: T1, D(2) dopamine receptor
# Test: Displacement of [3H]spiperone from cloned human dopamine D2S receptor expressed in CHO cells
# Type: cell-based
row,Compound,Ki [nM]
1,Fc1cccc(N2CCN(Cc3cc4ccccn4n3)CC2)n1,1700
2,Oc1ccc(N2CCN(Cc3cnn4ccccc34)CC2)cc1,87000
3,FCCOc1ccc(N2CCN(Cc3cnn4ccccc34)CC2)cc1,79000
4,Oc1ccccc1N1CCN(Cc2cnn3ccccc23)CC1,4700
5,FCCOc1ccc(N2CCN(Cc3cc4ccccn4n3)CC2)cc1,50000

# More lines, now with the values ahead:
row,Ki [nM],Compound
1,220,Fc1cccc(N2CCN(Cc3cnn4ccccc34)CC2)n1
2,180,FCCOc1ccccc1N1CCN(Cc2cnn3ccccc23)CC1
3,79,FCCOc1ccccc1N1CCN(Cc2cc3ccccn3n2)CC1
4,150,Brc1cccc(N2CCN(Cc3cnn4ccccc34)CC2)n1

# Molecular target: D(3) dopamine receptor (Homo sapiens, UniProt P35462)
# Test: Displacement of [3H]spiperone from cloned human dopamine D3 receptor expressed in CHO cells
# Type: cell-based
# D(3) dopamine receptor, sequence (P35462 whole entry): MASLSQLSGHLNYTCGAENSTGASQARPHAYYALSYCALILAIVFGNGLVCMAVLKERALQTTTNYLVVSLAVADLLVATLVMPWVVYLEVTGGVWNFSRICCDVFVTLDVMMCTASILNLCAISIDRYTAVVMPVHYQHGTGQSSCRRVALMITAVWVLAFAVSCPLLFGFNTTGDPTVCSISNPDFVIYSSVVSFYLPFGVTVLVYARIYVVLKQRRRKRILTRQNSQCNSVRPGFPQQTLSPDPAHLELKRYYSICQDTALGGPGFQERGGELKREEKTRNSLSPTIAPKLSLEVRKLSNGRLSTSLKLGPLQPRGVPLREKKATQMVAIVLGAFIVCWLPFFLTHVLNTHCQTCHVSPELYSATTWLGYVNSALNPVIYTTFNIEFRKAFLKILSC
row,Compound,Ki [nM]
1,Fc1cccc(N2CCN(Cc3cc4ccccn4n3)CC2)n1,3400
2,Oc1ccc(N2CCN(Cc3cnn4ccccc34)CC2)cc1,3400
3,FCCOc1ccc(N2CCN(Cc3cnn4ccccc34)CC2)cc1,8700
4,Oc1ccccc1N1CCN(Cc2cnn3ccccc23)CC1,2200
5,FCCOc1ccc(N2CCN(Cc3cc4ccccn4n3)CC2)cc1,15000

# Further lines, results first:
row,Ki [nM],Compound
1,590,Fc1cccc(N2CCN(Cc3cnn4ccccc34)CC2)n1
2,320,FCCOc1ccccc1N1CCN(Cc2cnn3ccccc23)CC1
3,940,FCCOc1ccccc1N1CCN(Cc2cc3ccccn3n2)CC1
4,410,Brc1cccc(N2CCN(Cc3cnn4ccccc34)CC2)n1

# System: not listed separately
# Test: Displacement of [3H]spiperone from cloned human dopamine D4.4 receptor expressed in CHO cells
# Type: cell-based
row,Compound,Ki [nM]
1,Fc1cccc(N2CCN(Cc3cnn4ccccc34)CC2)n1,8.8
2,Fc1cccc(N2CCN(Cc3cc4ccccn4n3)CC2)n1,24
3,FCCOc1ccccc1N1CCN(Cc2cnn3ccccc23)CC1,1.6
4,Oc1ccc(N2CCN(Cc3cnn4ccccc34)CC2)cc1,20
5,FCCOc1ccccc1N1CCN(Cc2cc3ccccn3n2)CC1,1.3
6,Brc1cccc(N2CCN(Cc3cnn4ccccc34)CC2)n1,2.6
7,FCCOc1ccc(N2CCN(Cc3cnn4ccccc34)CC2)cc1,28
8,Oc1ccccc1N1CCN(Cc2cnn3ccccc23)CC1,44
9,FCCOc1ccc(N2CCN(Cc3cc4ccccn4n3)CC2)cc1,13

# Molecular target: D(1A) dopamine receptor (Sus scrofa, UniProt P50130)
# Test: Displacement of [3H][…] from dopamine D1 receptor in pig striatal membrane
# Type: cell membranes, Striatum
# D(1A) dopamine receptor, sequence (P50130 whole entry): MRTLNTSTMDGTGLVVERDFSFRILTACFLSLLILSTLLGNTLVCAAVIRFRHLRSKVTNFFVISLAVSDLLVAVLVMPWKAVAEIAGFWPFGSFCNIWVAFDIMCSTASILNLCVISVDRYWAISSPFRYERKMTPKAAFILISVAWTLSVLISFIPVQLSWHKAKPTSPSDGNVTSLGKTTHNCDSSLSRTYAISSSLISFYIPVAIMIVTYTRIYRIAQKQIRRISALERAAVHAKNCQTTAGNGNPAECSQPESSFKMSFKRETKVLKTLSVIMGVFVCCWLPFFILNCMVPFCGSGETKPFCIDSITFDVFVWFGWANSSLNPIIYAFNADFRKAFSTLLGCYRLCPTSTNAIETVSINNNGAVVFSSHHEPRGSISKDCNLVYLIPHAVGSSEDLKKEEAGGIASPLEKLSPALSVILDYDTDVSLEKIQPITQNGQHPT
row,Compound,Ki [µM]
1,Fc1cccc(N2CCN(Cc3cc4ccccn4n3)CC2)n1,30
2,Oc1ccc(N2CCN(Cc3cnn4ccccc34)CC2)cc1,9.9
3,FCCOc1ccc(N2CCN(Cc3cnn4ccccc34)CC2)cc1,33
4,Oc1ccccc1N1CCN(Cc2cnn3ccccc23)CC1,2.8
5,FCCOc1ccc(N2CCN(Cc3cc4ccccn4n3)CC2)cc1,29

# Other lines, results leading:
row,Ki [µM],Compound
1,7.3,Fc1cccc(N2CCN(Cc3cnn4ccccc34)CC2)n1
2,2.5,FCCOc1ccccc1N1CCN(Cc2cnn3ccccc23)CC1
3,4.8,FCCOc1ccccc1N1CCN(Cc2cc3ccccn3n2)CC1
4,3.9,Brc1cccc(N2CCN(Cc3cnn4ccccc34)CC2)n1

# Molecular target: not listed separately
# Test: Displacement of [3H]8-OH-DPAT from 5HT1A receptor in pig cortical membranes
# Type: cell membranes, Sus scrofa
# Method in brief: (§1)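 Competition binding on porcine cortical membranes. Radioligands, each at 0.5 nM final: [3H]8-OH-DPAT for 5-HT1A, [3H]ketanserin for 5-HT2, [3H]prazosin for α1.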
row,Compound,Ki [nM]
1,Fc1cccc(N2CCN(Cc3cc4ccccn4n3)CC2)n1,1200
2,Oc1ccc(N2CCN(Cc3cnn4ccccc34)CC2)cc1,12000
3,FCCOc1ccc(N2CCN(Cc3cnn4ccccc34)CC2)cc1,13000
4,Oc1ccccc1N1CCN(Cc2cnn3ccccc23)CC1,680
5,FCCOc1ccc(N2CCN(Cc3cc4ccccn4n3)CC2)cc1,1400

# The next lines start with the values.
row,Ki [nM],Compound
1,290,Fc1cccc(N2CCN(Cc3cnn4ccccc34)CC2)n1
2,120,FCCOc1ccccc1N1CCN(Cc2cnn3ccccc23)CC1
3,5700,FCCOc1ccccc1N1CCN(Cc2cc3ccccn3n2)CC1
4,120,Brc1cccc(N2CCN(Cc3cnn4ccccc34)CC2)n1

# Molecular target: 5-hydroxytryptamine receptor 2A (Sus scrofa, UniProt P50129)
# Test: Displacement of [3H]ketanserin from 5HT2 receptor in pig cortical membranes
# Type: cell membranes
# Method in brief: as §1
# 5-hydroxytryptamine receptor 2A, sequence (P50129 whole entry): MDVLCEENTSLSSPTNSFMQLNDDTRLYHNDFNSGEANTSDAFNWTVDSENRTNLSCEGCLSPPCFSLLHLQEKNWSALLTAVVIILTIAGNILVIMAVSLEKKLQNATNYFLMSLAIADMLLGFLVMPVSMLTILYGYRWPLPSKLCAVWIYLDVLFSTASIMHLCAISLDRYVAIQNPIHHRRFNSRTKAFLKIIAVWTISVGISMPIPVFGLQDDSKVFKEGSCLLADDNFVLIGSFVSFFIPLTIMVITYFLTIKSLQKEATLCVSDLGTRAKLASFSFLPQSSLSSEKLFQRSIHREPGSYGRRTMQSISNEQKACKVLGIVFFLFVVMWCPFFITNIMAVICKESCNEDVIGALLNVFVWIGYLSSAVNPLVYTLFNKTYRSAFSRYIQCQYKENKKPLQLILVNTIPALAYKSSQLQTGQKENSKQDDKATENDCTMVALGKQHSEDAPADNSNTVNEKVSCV
row,Compound,Ki [µM]
1,Fc1cccc(N2CCN(Cc3cc4ccccn4n3)CC2)n1,9.7
2,Oc1ccc(N2CCN(Cc3cnn4ccccc34)CC2)cc1,24.7
3,FCCOc1ccc(N2CCN(Cc3cnn4ccccc34)CC2)cc1,14
4,Oc1ccccc1N1CCN(Cc2cnn3ccccc23)CC1,1.5
5,FCCOc1ccc(N2CCN(Cc3cc4ccccn4n3)CC2)cc1,5.5

# Results, then the compound that gave them:
row,Ki [µM],Compound
1,5.4,Fc1cccc(N2CCN(Cc3cnn4ccccc34)CC2)n1
2,2.9,FCCOc1ccccc1N1CCN(Cc2cnn3ccccc23)CC1
3,13,FCCOc1ccccc1N1CCN(Cc2cc3ccccn3n2)CC1
4,1.2,Brc1cccc(N2CCN(Cc3cnn4ccccc34)CC2)n1

# Molecular target: not listed separately
# Test: Displacement of [3H]prazosin from adrenergic alpha1 receptor in pig cortical membranes
# Type: cell membranes, Sus scrofa
# Method in brief: as §1
row,Compound,Ki [nM]
1,Fc1cccc(N2CCN(Cc3cc4ccccn4n3)CC2)n1,910
2,Oc1ccc(N2CCN(Cc3cnn4ccccc34)CC2)cc1,82
3,FCCOc1ccc(N2CCN(Cc3cnn4ccccc34)CC2)cc1,4500
4,Oc1ccccc1N1CCN(Cc2cnn3ccccc23)CC1,26
5,FCCOc1ccc(N2CCN(Cc3cc4ccccn4n3)CC2)cc1,4100

# Now from value to compound:
row,Ki [nM],Compound
1,87,Fc1cccc(N2CCN(Cc3cnn4ccccc34)CC2)n1
2,5.4,FCCOc1ccccc1N1CCN(Cc2cnn3ccccc23)CC1
3,40,FCCOc1ccccc1N1CCN(Cc2cc3ccccn3n2)CC1
4,21,Brc1cccc(N2CCN(Cc3cnn4ccccc34)CC2)n1

# Organism: Homo sapiens
# Test: Selectivity for human dopamine D4.4 receptor over human dopamine D2L receptor
row,Compound,Ratio Ki
1,Fc1cccc(N2CCN(Cc3cc4ccccn4n3)CC2)n1,142
2,FCCOc1ccc(N2CCN(Cc3cnn4ccccc34)CC2)cc1,2360
3,FCCOc1ccc(N2CCN(Cc3cc4ccccn4n3)CC2)cc1,2310

# Next, values leading:
row,Ratio Ki,Compound
1,38,Fc1cccc(N2CCN(Cc3cnn4ccccc34)CC2)n1
2,35,FCCOc1ccccc1N1CCN(Cc2cc3ccccn3n2)CC1

# Organism: Homo sapiens
# Test: Selectivity for human dopamine D4.4 receptor over human dopamine D2S receptor
row,Compound,Ratio Ki
1,Fc1cccc(N2CCN(Cc3cc4ccccn4n3)CC2)n1,71
2,FCCOc1ccc(N2CCN(Cc3cnn4ccccc34)CC2)cc1,2820
3,FCCOc1ccc(N2CCN(Cc3cc4ccccn4n3)CC2)cc1,3850

# Now from value to compound:
row,Ratio Ki,Compound
1,25,Fc1cccc(N2CCN(Cc3cnn4ccccc34)CC2)n1
2,61,FCCOc1ccccc1N1CCN(Cc2cc3ccccn3n2)CC1

# Organism: Homo sapiens
# Test: Selectivity for human dopamine D4.4 receptor over human dopamine D3 receptor
row,Compound,Ratio Ki
1,Fc1cccc(N2CCN(Cc3cc4ccccn4n3)CC2)n1,142
2,FCCOc1ccc(N2CCN(Cc3cnn4ccccc34)CC2)cc1,311
3,FCCOc1ccc(N2CCN(Cc3cc4ccccn4n3)CC2)cc1,1150

# Second part, the compound after the results:
row,Ratio Ki,Compound
1,67,Fc1cccc(N2CCN(Cc3cnn4ccccc34)CC2)n1
2,723,FCCOc1ccccc1N1CCN(Cc2cc3ccccn3n2)CC1

# System: not listed separately
# Test: Agonist activity at rat dopamine D4.2 receptor expressed in CHO10001A cells assessed as incorporation of [3H]thymidine relative to quinpirole
# Type: functional
row,Compound,Efficacy [%]
1,FCCOc1ccccc1N1CCN(Cc2cnn3ccccc23)CC1,71
2,FCCOc1ccccc1N1CCN(Cc2cc3ccccn3n2)CC1,49
3,FCCOc1ccc(N2CCN(Cc3cnn4ccccc34)CC2)cc1,-41
4,FCCOc1ccc(N2CCN(Cc3cc4ccccn4n3)CC2)cc1,-37

# System: not listed separately
# Test: Agonist activity at rat dopamine D4.2 receptor expressed in CHO10001A cells assessed as incorporation of [3H]thymidine
# Type: functional, cell-based
row,Compound,EC50 [nM]
1,FCCOc1ccc(N2CCN(Cc3cnn4ccccc34)CC2)cc1,18
2,FCCOc1ccc(N2CCN(Cc3cc4ccccn4n3)CC2)cc1,9.1

# The remaining lines, values ahead:
row,EC50 [nM],Compound
1,1,FCCOc1ccccc1N1CCN(Cc2cnn3ccccc23)CC1
2,0.8,FCCOc1ccccc1N1CCN(Cc2cc3ccccn3n2)CC1
